From ChEMBL document CHEMBL2321690, “New betulinic acid derivatives for bevirimat-resistant human immunodeficiency virus type-1” (J Med Chem, 2013) come the findings set out here.

The term IC50 denotes the point on the concentration scale where inhibition reaches its midpoint.

The nature of the assay: Inhibition of wild type Human immunodeficiency virus 1 NL4-3 envelope glycoprotein gp160-mediated cell-cell fusion between virus-infected monkey COS cells to human TZM-bl cells after 24 hrs by luciferase reporter gene assay. The assay is classed as cell-based. To be noted: Human immunodeficiency virus 1, NL4-3, COS. The gist of the method: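 COS cells (1 × 10^6 cells/mL) electroporated (950 µF, 150 V) with vector expressing NL4-3 Env and tat, then cultured one day. Mixed with TZM-bl cells with inhibitor over a 1–10000 nM range. Luciferase (RLU) in fused cells read 24 h after mixing, expressed as % of no-compound fusion. Points are mean ± SD of three tests.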
For orientation: Reporter assays use an easily measured gene product as a stand-in for the process of interest.

Molecules are shown by their SMILES.

For `C=C(C)[C@@H]1CC[C@]2(C(=O)NCCCCCCCNC(C)=O)CC[C@]3(C)[C@H](CC[C@@H]4[C@@]5(C)CC[C@H](O)C(C)(C)[C@@H]5CC[C@]43C)[C@@H]12`, half-maximal inhibition (IC50) required 42 nM.
